# Measurements published in PMC3714013 (Chemistry & biology, 2013).
# Where two headings read alike, the source gives them in different places. Positions of bridges follow the written chain, without caps; N, C: chain ends. No end group written: not given here.
# Experiments:
# Adult male Wistar rats = assay: AgRP-induced weight gain in free-feeding rats, ICV injection; assay type: in vivo, rat
# Summary of the method: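 Adult male Wistar rats, housed individually on a 12-12h light:dark cycle with chow. Third-ventricle cannula implanted under isoflurane, recovery ≥7 days, placement verified by a plasma glucose rise after ICV 5-thio-D-glucose. ICV pre-treatment with vehicle or test peptide, then 1 h later AgRP (0.01 nmol) or vehicle; n=8–10/group. Body weight gain followed over 5 days.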
# MC1R [1] = biological target: T1, MC1R (Homo sapiens, UniProt Q01726); settings: cited from earlier work
# T1 sequence (Q01726 whole entry): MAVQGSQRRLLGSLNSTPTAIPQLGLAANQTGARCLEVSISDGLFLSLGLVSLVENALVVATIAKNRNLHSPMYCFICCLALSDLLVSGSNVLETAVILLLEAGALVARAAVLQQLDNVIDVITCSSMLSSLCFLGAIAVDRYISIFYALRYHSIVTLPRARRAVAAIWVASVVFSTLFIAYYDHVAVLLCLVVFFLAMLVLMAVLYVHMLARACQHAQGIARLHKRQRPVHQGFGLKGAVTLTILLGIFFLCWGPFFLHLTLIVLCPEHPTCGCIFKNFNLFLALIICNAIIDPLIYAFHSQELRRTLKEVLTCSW
# MC1R [2] = biological target: T1, MC1R; assay: Competitive; assay type: binding
# Summary of the method: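 Intact HEK 293T cells were transiently transfected with a human MC1R construct (calcium phosphate), harvested after 20 h and plated at 10,000–70,000 cells/well in binding buffer. Eu-NDP-MSH ([…]) plus 3-fold dilutions of test peptide (9.0×10−6M to 4.6×10−10M) were incubated for 2 h at 37°C. Read-out was time-resolved fluorescence. Tracer Kd came from saturation binding. Three independent experiments, in duplicate.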
# human MC4R = human MC4R (Homo sapiens, UniProt P32245); assay: Competitive; assay type: binding
# Chain of human MC4R (P32245 whole entry): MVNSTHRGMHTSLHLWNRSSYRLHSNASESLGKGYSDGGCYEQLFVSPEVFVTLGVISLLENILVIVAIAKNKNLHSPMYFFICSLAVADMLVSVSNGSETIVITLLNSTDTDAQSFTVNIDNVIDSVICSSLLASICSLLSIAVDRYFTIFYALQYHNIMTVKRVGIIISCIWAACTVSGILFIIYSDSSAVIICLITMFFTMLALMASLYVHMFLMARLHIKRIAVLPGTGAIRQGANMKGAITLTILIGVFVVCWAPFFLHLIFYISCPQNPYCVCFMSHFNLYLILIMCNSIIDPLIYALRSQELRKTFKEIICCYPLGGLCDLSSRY
# Summary of the method: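 Intact HEK293T cells transiently transfected (calcium phosphate) with human MC4R, harvested 20 h later, in L*R binding buffer at 10,000–70,000 cells/well. […] Washed, DELFIA enhancement, time-resolved fluorescence. Three independent experiments in duplicate.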
# [3] = test system: Melan-a cells (MC1R activation); settings: ref Candille et al., 2007; cited from earlier work
# MC1R [4] = biological target: T1, MC1R; settings: read-out: MC1R Ki; ref Kiefer et al., 1998; cited from earlier work
# Chain of Asip (P42127 93-132): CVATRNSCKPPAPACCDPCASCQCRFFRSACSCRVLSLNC
molecule,measurement,setting,value
"Agouti-related protein (SPRRCVRLHESCLGQQVPCCDPCATCYCRFFNAFCYCRKLGTATNLCSRT; UniProt P56473 82-131, looked up) [AgRP]",effect on body weight (energy balance response),Adult male Wistar rats; ICV 0.01 nmol (submaximal dose),increased weight gain
same,effect on food intake in the first 24 hours,"Adult male Wistar rats; ICV 0.01 nmol, data not shown",no detectable effect on food intake
Asip (from UniProt P42127),Ki,MC1R [1],2.6 nM
GIINTLQKYYCRVRGGRSAVLSSLPKEEQIGKSSTRGRKCSRRKK-NH2 (disulfide 11-40) [CysT-V],Ki,MC1R [2],243 nM
same,Ki,human MC4R,206 nM
GIINTLQKYYSRVRGGRSAV-NH2 [N-term Truncate],Ki,MC1R [2],> 5000 nM
GIINTLQKYYSRVRGGRSAVLSSLPKEEQIGKSSTRGRKSSRRKK-NH2 [Cys->Ser],Ki,MC1R [2],297 nM
same,Ki,human MC4R,436 nM
canine β-defensin 103 [CBD103],effect on cAMP levels in Melan-a cells,[3],"neither CBD103 ([Candille et al., 2007]) nor HBD3 (Figure S1A) stimulate or reduce cAMP levels"
"RFF→AFF mutation in Asip: Asip mutant with RFF motif changed to AFF, literature value (protein) HLALEETLGDDRSLRSNSSMNSLDFSSVSIVALNKKSKKISRKEAEKRKRSSKKKASMKKVARPPPPSPCVATRDSCKPPAPACCDPCASCQCAFFGSACTCRVLNPNC",Ki,MC1R [4],> 1900 nM
